Measured values reported in publication PMC7825275 (Cancer chemotherapy and pharmacology, 2019).

System: patients with advanced solid tumors
Assay: Toxicity by grade
Assay type: in vivo, human
Details: first cycle including veliparib with carboplatin and paclitaxel, n=73
Procedure, shortened: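 Adverse events were tabulated descriptively as maximum grade in three groups: the chemotherapy-only lead-in cycle, the first veliparib-containing cycle, and all cycles. CBC and serum chemistry including liver function tests were drawn weekly during cycles 1–2, then at the start of every cycle. Veliparib was oral, twice daily on days 1–7; carboplatin/paclitaxel were IV every 21 days.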

C[C@]1(c2nc3c(C(N)=O)cccc3[nH]2)CCCN1 [veliparib]
57 (78) number of patients (%): Any adverse event, Grade 1
18 (25) number of patients (%): Anemia, Grade 2
5 (7) number of patients (%): Arthralgia, Grade 1 | Diarrhea, Any Grade | Diarrhea, Grade 1 | Fatigue, Grade 2 | Febrile neutropenia, Any Grade
13 (18) number of patients (%): Alopecia, Grade 1
26 (36) number of patients (%): Any adverse event, Grade 4
1 (1) number of patients (%): Alkaline phosphatase increased, Grade 1 | Alkaline phosphatase increased, Grade 2 | Allergic reaction, Grade 4 | Anxiety, Any Grade | Anxiety, Grade 1 | Arthralgia, Grade 2 | Blood bilirubin increased, Any Grade | Blood bilirubin increased, Grade 1 | Bone pain, Any Grade | Bone pain, Grade 1 | Chills, Any Grade | Chills, Grade 1 | Cytokine release syndrome, Any Grade | Cytokine release syndrome, Grade 2 | Dehydration, Any Grade | Dehydration, Grade 2 | Dysesthesia, Any Grade | Dysesthesia, Grade 1 | Dyspepsia, Grade 2 | Dyspnea, Grade 2 | Erythema multiforme, Any Grade | Erythema multiforme, Grade 2 | Esophagitis, Any Grade | Esophagitis, Grade 1 | Fever, Grade 3
17 (23) number of patients (%): Alopecia, Any Grade
3 (4) number of patients (%): Allergic reaction, Any Grade | Creatinine increased, Any Grade | Creatinine increased, Grade 1 | Dizziness, Any Grade | Dizziness, Grade 1 | Dyspepsia, Any Grade | Dyspnea, Any Grade | Edema limbs, Any Grade | Edema limbs, Grade 1 | Fever, Any Grade
18 (24) number of patients (%): Fatigue, Grade 1
0 number of patients (%): Alanine aminotransferase increased, Grade 2 | Alanine aminotransferase increased, Grade 3 | Alanine aminotransferase increased, Grade 4 | Alkaline phosphatase increased, Grade 3 | Alkaline phosphatase increased, Grade 4 | Allergic reaction, Grade 2 | Allergic reaction, Grade 3 | Alopecia, Grade 3 | Alopecia, Grade 4 | Anemia, Grade 4 | Anorexia, Grade 2 | Anorexia, Grade 3 | Anorexia, Grade 4 | Anxiety, Grade 2 | Anxiety, Grade 3 | Anxiety, Grade 4 | Arthralgia, Grade 3 | Arthralgia, Grade 4 | Aspartate aminotransferase increased, Grade 2 | Aspartate aminotransferase increased, Grade 3 | Aspartate aminotransferase increased, Grade 4 | Blood bilirubin increased, Grade 2 | Blood bilirubin increased, Grade 3 | Blood bilirubin increased, Grade 4 | Bone pain, Grade 2 | Bone pain, Grade 3 | Bone pain, Grade 4 | Chills, Grade 2 | Chills, Grade 3 | Chills, Grade 4 | Constipation, Grade 3 | Constipation, Grade 4 | Cough, Grade 2 | Cough, Grade 3 | Cough, Grade 4 | Creatinine increased, Grade 2 | Creatinine increased, Grade 3 | Creatinine increased, Grade 4 | Cytokine release syndrome, Grade 1 | Cytokine release syndrome, Grade 3 | Cytokine release syndrome, Grade 4 | Dehydration, Grade 1 | Dehydration, Grade 3 | Dehydration, Grade 4 | Diarrhea, Grade 2 | Diarrhea, Grade 3 | Diarrhea, Grade 4 | Dizziness, Grade 2 | Dizziness, Grade 3 | Dizziness, Grade 4 | Dry mouth, Grade 2 | Dry mouth, Grade 3 | Dry mouth, Grade 4 | Dysesthesia, Grade 2 | Dysesthesia, Grade 3 | Dysesthesia, Grade 4 | Dysgeusia, Grade 2 | Dysgeusia, Grade 3 | Dysgeusia, Grade 4 | Dyspepsia, Grade 3 | Dyspepsia, Grade 4 | Dysphagia, Grade 2 | Dysphagia, Grade 3 | Dysphagia, Grade 4 | Dyspnea, Grade 3 | Dyspnea, Grade 4 | Edema limbs, Grade 2 | Edema limbs, Grade 3 | Edema limbs, Grade 4 | Erythema multiforme, Grade 1 | Erythema multiforme, Grade 3 | Erythema multiforme, Grade 4 | Esophagitis, Grade 2 | Esophagitis, Grade 3 | Esophagitis, Grade 4 | Fatigue, Grade 4 | Febrile neutropenia, Grade 1 | Febrile neutropenia, Grade 2 | Fever, Grade 2
67 (92) number of patients (%): Any adverse event, Any Grade
24 (33) number of patients (%): Anemia, Any Grade
27 (37) number of patients (%): Fatigue, Any Grade
34 (47) number of patients (%): Any adverse event, Grade 3
2 (3) number of patients (%): Alanine aminotransferase increased, Any Grade | Alanine aminotransferase increased, Grade 1 | Alkaline phosphatase increased, Any Grade | Allergic reaction, Grade 1 | Anemia, Grade 3 | Aspartate aminotransferase increased, Any Grade | Aspartate aminotransferase increased, Grade 1 | Constipation, Grade 2 | Cough, Any Grade | Cough, Grade 1 | Dry mouth, Any Grade | Dry mouth, Grade 1 | Dysgeusia, Any Grade | Dysgeusia, Grade 1 | Dyspepsia, Grade 1 | Dysphagia, Any Grade | Dysphagia, Grade 1 | Dyspnea, Grade 1 | Febrile neutropenia, Grade 4 | Fever, Grade 1
46 (63) number of patients (%): Any adverse event, Grade 2
6 (8) number of patients (%): Arthralgia, Any Grade | Constipation, Any Grade
3(4) number of patients (%): Febrile neutropenia, Grade 3
4 (5) number of patients (%): Alopecia, Grade 2 | Anemia, Grade 1 | Anorexia, Any Grade | Anorexia, Grade 1 | Constipation, Grade 1 | Fatigue, Grade 3
